For 36 sequences, folding enthalpy and Tm results are on record in the array DNA melting data of Ke et al. (doi:10.1101/2024.01.08.574731).

Data set [1] in a line: folding enthalpy; higher = less favourable; fluorescence melt of hairpins on a sequencing array, two-state fit. The note with it: sodium 0.088 M. The method, boiled down: (§1)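 Library hairpins on a sequenced MiSeq flow cell carried annealed Cy3 and quencher oligos, and their Cy3 fluorescence was imaged in 50 mM Na-HEPES pH 8.0 with 25 mM NaCl, in 2.5 °C steps up to 60 °C. Signals were normalised to Cy3 before quenching and to control constructs. Melting temperature and folding enthalpy were obtained from bootstrapped two-state fits, combined by inverse-variance weighting across four replicates, and the fitted temperatures were then raised by 9.35 °C to match UV melts.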

A short description of data set [2]: melting temperature; fluorescence melt of hairpins on a sequencing array, two-state fit, raised by 9.35 °C to match UV melts. To be noted: sodium 0.088 M. The method, boiled down: as §1

For the sequence GTGGACGAAAGTCGCCAC ((((((....)))..))), in data set [1], the folding enthalpy was -18 kcal/mol. For the same sequence, in data set [2], the Tm is 43 °C.
The corresponding values for GTGGACGAAAGTCGTCAC ((((((....)))..))) are -16.3 kcal/mol and 40.1 °C.
On the same counts, the results for GTGGACGAAAGTCTACAC ((((((....)))..))) are -16.3 kcal/mol and 51.2 °C.
The corresponding values for GTGGACGAAAGTCTCCAC ((((((....)))..))) are -17.2 kcal/mol and 38.8 °C.
As for GTGGACGGAAACGTCCGC (.(((((....))))).), the folding enthalpy in data set [1] was -18.4 kcal/mol. Further, the Tm in data set [2] amounted to 62 °C.
On the same counts, the results for GTGGACGGAAACGTTCAC (((.(((....))).))) are -42.2 kcal/mol and 55 °C.
Consider GTGGAGAAATCCAC (((((....))))), for which, in data set [1], the folding enthalpy is -25.7 kcal/mol. The Tm in data set [2] was determined as 49.3 °C.
On the same counts, the results for GTGGAGGGAAACCTCTGC (..((((....))))..) are -19.2 kcal/mol and 37.6 °C.
On the same counts, the results for GTGGATGCGAAAGCACAC (((..(((....)))))) are -17.9 kcal/mol and 45.4 °C.
For GTGGATGGAAACGTTCAC (((.(.(....).).))), the folding enthalpy in data set [1] was -16.7 kcal/mol. Moreover, the Tm in data set [2] is 32.4 °C.
On the same counts, the results for GTGGCACGAAAGTGTCAC (((.(((....))).))) are -42 kcal/mol and 67.2 °C.
For the sequence GTGGCAGGAAACCACCAC ((((..(....)..)))), the folding enthalpy in data set [1] was -22.5 kcal/mol. Moreover, the Tm in data set [2] worked out at 35 °C.
On the same counts, the results for GTGGCAGGAAACTACCAC ((((.((....)).)))) are -34.2 kcal/mol and 44.6 °C.
As to GTGGCCACGAAAGTGCAC (((..(((....)))))), in data set [1], the folding enthalpy is -12.5 kcal/mol. Besides, the Tm in data set [2] stood at 38.1 °C.
The corresponding values for GTGGCCCCGAAAGGGCAC (((..(((....)))))) are -15 kcal/mol and 57.5 °C.
The corresponding values for GTGGCCGAAAGGCGCAC ((((((....))).))) are -13.9 kcal/mol and 56.3 °C.
As to GTGGCCGAAAGGCGTCAC ((((((....)))..))), the folding enthalpy in data set [1] was -12.2 kcal/mol. The Tm in data set [2] worked out at 43.5 °C.
Regarding GTGGCCGGAAACGGCTAC ((.((((....)))).)), the folding enthalpy in data set [1] is -20.4 kcal/mol. Further, the Tm in data set [2] came to 60.3 °C.
GTGGCCGGAAACGGTCAC (((.(((....))).))): the folding enthalpy in data set [1] is -37.2 kcal/mol. Moreover, the Tm in data set [2] is 66.1 °C.
With GTGGCCGGAAACGGTCGC (.(.(((....))).).), the folding enthalpy in data set [1] is -39.5 kcal/mol. Besides, the Tm in data set [2] is 53.4 °C.
The corresponding values for GTGGCGACGAAAGTCCAC (((..(((....)))))) are -17.3 kcal/mol and 42.8 °C.
With GTGGCGGGAAACCGCCGC (.(((((....))))).), the folding enthalpy in data set [1] is -14.9 kcal/mol. Further, in data set [2], the Tm is 66.6 °C.
The corresponding values for GTGGCGGGAAACCGTCAC (((.(((....))).))) are -40.6 kcal/mol and 63.5 °C.
The corresponding values for GTGGCTCGAAAGAGTCAC (((.(((....))).))) are -49.6 kcal/mol and 63.8 °C.
The corresponding values for GTGGGACGAAAGTCACAC (((.(((....))).))) are -29.6 kcal/mol and 68.9 °C.
For the sequence GTGGGAGGAAACTTCCGC (.((.((....)).)).), the folding enthalpy in data set [1] is -23.9 kcal/mol. Further, the Tm in data set [2] stood at 40.6 °C.
On the same counts, the results for GTGGGCCGAAAGGCCAC (((.(((....)))))) are -10.7 kcal/mol and 64.9 °C.
The corresponding values for GTGGGCGAAAGCCGACAC ((((((....)))..))) are -13.6 kcal/mol and 53.8 °C.
On the same counts, the results for GTGGGCGAAAGCCTACAC ((((((....)))..))) are -11.9 kcal/mol and 55.1 °C.
Take GTGGGCGAAAGCCTCCAC ((((((....)))..))): the folding enthalpy in data set [1] was -11.7 kcal/mol. The Tm in data set [2] was determined as 37.6 °C.
On the same counts, the results for GTGGGCGAAAGCCTTCAC ((((((....)))..))) are -12.7 kcal/mol and 33.1 °C.
As for GTGGGGAAACCCAC (((((....))))), the folding enthalpy in data set [1] is -25.7 kcal/mol. In addition, the Tm in data set [2] was determined as 62 °C.
The corresponding values for GTGGGGGCGAAAGCCCAC (((..(((....)))))) are -15.1 kcal/mol and 65.5 °C.
Regarding GTGGGTACGAAAGTACAC (((..(((....)))))), the folding enthalpy in data set [1] was -31.6 kcal/mol. In data set [2], the Tm is 55 °C.
Take GTGGGTCGAAAGACTCAC (((.(((....))).))): the folding enthalpy in data set [1] is -40.4 kcal/mol. Besides, the Tm in data set [2] worked out at 59 °C.
On the same counts, the results for GTGGGTGCGAAAGCACAC (((..(((....)))))) are -17.5 kcal/mol and 64.2 °C.
